Reference: ChEMBL document CHEMBL1127635, “Thiopyrano[2,3,4-cd]indoles as 5-lipoxygenase inhibitors: synthesis, biological profile, and resolution of 2-[2-[1-(4-chlorobenzyl)-4-methyl-6-[(5-phenylpyridin-2-yl)methoxy]-4,5 -dihydro-1H-thiopyrano[2,3,4-cd]indol-2-yl]ethoxy]butanoic acid” (J Med Chem, 1994)
Values belong to the molecule of their own block, whether it stands above or below them.

Assays:
Homo sapiens [1] = species on record: Homo sapiens; experiment: Effect on production of LTB4 in human polymorphonuclear leukocytes; format: functional
Outline: (§1)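 LTB4 biosynthesis measured in human polymorphonuclear leukocytes activated with Ca2+ ionophore.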

[2] = target: T1, Polyunsaturated fatty acid 5-lipoxygenase (Homo sapiens, UniProt P09917); experiment: In vitro inhibition of human 5-Lipoxygenase.
T1 sequence (P09917 whole entry): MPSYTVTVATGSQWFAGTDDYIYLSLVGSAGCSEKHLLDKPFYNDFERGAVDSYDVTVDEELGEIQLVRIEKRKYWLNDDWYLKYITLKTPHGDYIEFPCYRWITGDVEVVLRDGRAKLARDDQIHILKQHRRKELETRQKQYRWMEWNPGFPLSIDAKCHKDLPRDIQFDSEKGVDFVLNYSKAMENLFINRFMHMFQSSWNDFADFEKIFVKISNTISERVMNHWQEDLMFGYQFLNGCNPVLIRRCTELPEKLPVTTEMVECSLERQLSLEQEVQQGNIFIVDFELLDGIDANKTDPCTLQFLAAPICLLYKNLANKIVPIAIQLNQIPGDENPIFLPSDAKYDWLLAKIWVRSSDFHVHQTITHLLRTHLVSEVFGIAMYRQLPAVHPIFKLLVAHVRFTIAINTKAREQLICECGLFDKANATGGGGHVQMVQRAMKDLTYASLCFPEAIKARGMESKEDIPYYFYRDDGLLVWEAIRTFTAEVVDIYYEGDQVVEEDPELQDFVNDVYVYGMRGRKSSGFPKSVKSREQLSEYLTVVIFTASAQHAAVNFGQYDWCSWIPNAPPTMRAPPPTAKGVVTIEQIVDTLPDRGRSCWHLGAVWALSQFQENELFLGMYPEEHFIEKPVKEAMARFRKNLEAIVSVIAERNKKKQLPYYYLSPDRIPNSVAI
Outline: (§2)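 Spectrophotometric assay following 5-H(P)ETE production by the 100000g supernatant (S100) fraction of insect cells overexpressing human 5-LO.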

Homo sapiens [3] = species on record: Homo sapiens; experiment: Effect on production of LTB4 in human whole blood; format: functional
Outline: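 Human whole blood activated with ionophore A23187; inhibition of LTB4 biosynthesis assessed.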

[4] = Tested for inhibition of Ascaris antigen induced bronchoconstriction in the conscious squirrel monkey at 0.1 mg/kg dose (changes in dynamic compliance); format: functional
Outline: (§3)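 Allergic conscious squirrel monkeys pretreated with drug for 4 h, then challenged with aerosolized Ascaris antigen (1:25 dilution). Airway resistance (RL) increase and dynamic compliance (Cdyn) decrease recorded; % inhibition versus control, mean ± SEM.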

[5] = Cmax value in rat plasma when administered 20 mg/kg perorally; format: ADME, organism-based; parameters: dose 20 mg/kg, route oral; details: po
Outline: (§4)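 Rat plasma profiles after dosing the sodium salts either orally at 20 mg/kg in 1% methocel or iv at 5 mg/kg in PEG 200. Bioavailability is calculated as AUCpo/4 × AUCiv.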

[6] = Inhibition of Ascaris antigen induced bronchoconstriction in the conscious squirrel monkey at 0.3 mg/kg dose (Change in airway resistance); format: functional; outline: as §3
[7] = Inhibition of Ascaris antigen induced bronchoconstriction in the conscious squirrel monkey at 0.1 mg/kg dose (Change in airway resistance); format: functional; outline: as §3
Rattus norvegicus [8] = experiment: Tested for percentage inhibition of dyspnea (0.5 mg/kg po using methocel) by in vivo in hyperactive rat after 4 hours pretreatment; format: functional
Outline: (§5)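 Inbred hyperreactive rats pretreated with methysergide 3 mg/kg iv. Drug given at 0.5 mg/kg po in methocel before ovalbumin challenge. Read-out is % inhibition of dyspnea duration versus litter-mate-matched vehicle controls, n = 6.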

Rattus norvegicus [9] = experiment: Tested for percentage inhibition of dyspnea (0.5 mg/kg po using methocel) by in vivo in hyperactive rat after 2 hours pretreatment; format: functional; outline: as §5
[10] = Tested for inhibition of Ascaris antigen induced bronchoconstriction in the conscious squirrel monkey at 0.3 mg/kg dose (changes in dynamic compliance); format: functional; outline: as §3
[11] = Bioavailability in rat (dose 5 mg/kg i.v.); format: ADME, organism-based; details: in vivo, iv; outline: as §4
[12] = Tmax value in rat plasma when administered 20 mg/kg perorally; format: ADME, organism-based; parameters: dose 20 mg/kg, route oral; details: po; outline: as §4
Rattus norvegicus [13] = experiment: In vivo inhibition of LBT4 in a rat pleurisy model with a 6 h pretreatment time; format: functional
Outline: (§6)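 Male Sprague-Dawley rats given 0.4 mL of 0.5% carrageenan in saline intrapleurally 16 h before drug. Drug doses ranged from 3 to 0.3 mg/kg. Intrapleural calcium ionophore challenge 6 h after dosing. LTB4 in pleural exudate measured 1 h later; ED50 derived, n = 6/group.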

Homo sapiens [14] = species on record: Homo sapiens; experiment: (§7) Effect on production of LTB4 in human polymorphonuclear (HPMN) leukocytes; format: functional; outline: as §1
Rattus norvegicus [15] = species on record: Rattus norvegicus; experiment: Tested for effective inhibition of LTB4 with an 8 hr pretreatment; format: functional
[16] = target: T1, Polyunsaturated fatty acid 5-lipoxygenase; experiment: Tested against 5-lipoxygenase; outline: as §2
[17] = Tested for inhibition of Ascaris antigen induced bronchoconstriction in the conscious squirrel monkey at 0.3 mg/kg dose (changes in the airway resistance(); format: functional; outline: as §3
Homo sapiens [18] = species on record: Homo sapiens; experiment: as §7
Rattus norvegicus [19] = experiment: In vivo inhibition of LTB4 biosynthesis in a rat pleurisy model with an 6 hr pretreatment time; format: functional; outline: as §6

Compound: CCC(OCCc1c2c3c(c(OCc4ccc(-c5ccccc5)cn4)ccc3n1Cc1ccc(Cl)cc1)CC(C)S2)C(=O)O (stereo in doubt; 14e)
IC50 (Homo sapiens [1]): 3.5 nM
IC50 [2]: 13 nM
IC50 (Homo sapiens [3]): 1800 nM

Compound: CCC(OCCc1c2c3c(c(OCc4ccc(-c5ccccc5)cn4)ccc3n1Cc1ccc(Cl)cc1)CC(C)S2)C(=O)O (stereo in doubt; 14h)
IC50 (Homo sapiens [1]): 17 nM
IC50 [2]: 80 nM
IC50 (Homo sapiens [3]): 4800 nM

Compound: CC1Cc2c(OCc3ccc(-c4ccccc4)cn3)ccc3c2c(c(CCOC(C)C(=O)NS(C)(=O)=O)n3Cc2ccc(Cl)cc2)S1 (stereo not given)
IC50 (Homo sapiens [1]; Homo sapiens): 4.5 nM
IC50 [2]: 22 nM

Compound: CCC(OCCc1c2c3c(c(OCc4ccc(-c5ccccc5)cn4)ccc3n1Cc1ccc(Cl)cc1)CC(C)S2)C(=O)O (stereo in doubt; 14d)
inhibition in vivo at 0.1 mg/kg [4]: 68%
Cmax [5]: 5.5 µM
inhibition in vivo at 0.3 mg/kg [6]: 100%
IC50 (Homo sapiens [1]): 7 nM
inhibition in vivo at 0.1 mg/kg [7]: 89%
IC50 [2]: 22 nM
Inhibition (Rattus norvegicus [8]): 51%
Inhibition (Rattus norvegicus [9]): 55%
IC50 (Homo sapiens [3]): 3800 nM
inhibition in vivo at 0.3 mg/kg [10]: 100%
bioavailability [11]: 88%
Tmax [12]: 6 h
ED50 (Rattus norvegicus [13]): 0.65 mg/kg

Compound: CC(=O)N(CCc1c2c3c(c(OCc4ccc(-c5ccccc5)cn4)ccc3n1Cc1ccc(Cl)cc1)CC(C)S2)C(C)C(=O)O (stereo not given)
IC50 (Homo sapiens [1]; Homo sapiens): 113 nM
IC50 [2]: 900 nM

Compound: CCC(OCCc1c2c3c(c(OCc4ccc(-c5ccccc5)cn4)ccc3n1Cc1ccc(Cl)cc1)CC(C)S2)C(=O)O (stereo in doubt; 14f)
IC50 (Homo sapiens [1]): 10 nM
IC50 [2]: 150 nM
IC50 (Homo sapiens [3]): 16000 nM

Compound: CC[C@H](CSCc1c2c3c(c(OCc4ccc(-c5ccccc5)cn4)ccc3n1Cc1ccc(Cl)cc1)CC(C)S2)C(=O)O (stereo not given in full)
IC50 (Homo sapiens [1]; Homo sapiens): 12 nM
IC50 [2]: 120 nM

Compound: CCC(CSCc1c2c3c(c(OCc4ccc(-c5ccccc5)cn4)ccc3n1Cc1ccc(Cl)cc1)CC(C)S2)C(=O)O (stereo not given)
IC50 (Homo sapiens [1]; Homo sapiens): 6 nM

Compound: CC(C)(C)Sc1c(CC(C)(C)C(=O)O)n(Cc2ccc(Cl)cc2)c2ccc(OCc3ccc4ccccc4n3)cc12 [QUIFLAPON]
inhibition in vivo at 0.3 mg/kg [17]: 44%
IC50 (Homo sapiens [18]): 3 nM
ED50 (Rattus norvegicus [19]): 0.16 mg/kg
inhibition in vivo at 0.3 mg/kg [10]: 46%

Compound: CC(c1cc2ccccc2s1)N(O)C(N)=O (stereo not given) [ZILEUTON]
IC50 (Homo sapiens [14]): 1060 nM
IC50 (Homo sapiens [3]; Homo sapiens, Blood): 2000 nM

Compound: CC1Cc2c(OCc3ccc(-c4ccccc4)cn3)ccc3c2c(c(CCOCCC(=O)O)n3Cc2ccc(Cl)cc2)S1 (stereo not given)
IC50 (Homo sapiens [1]; Homo sapiens): 11 nM
IC50 [2]: 105 nM

Compound: CCC(OCCc1c2c3c(c(OCc4ccc(-c5ccccc5)cn4)ccc3n1Cc1ccc(Cl)cc1)CC(C)S2)C(=O)O (stereo in doubt; 14g)
IC50 (Homo sapiens [1]): 4 nM
IC50 [2]: 8 nM
IC50 (Homo sapiens [3]): 1000 nM

Compound: CC1Cc2c(OCc3ccc(-c4ccccc4)cn3)ccc3c2c(c(CC(=O)N(C)C(C)C(=O)O)n3Cc2ccc(Cl)cc2)S1 (stereo not given)
IC50 (Homo sapiens [1]; Homo sapiens): 200 nM
IC50 [2]: 300 nM

Compound: CCC(OCCc1c2c3c(c(OCc4ccc(-c5ccccc5)cn4)ccc3n1Cc1ccc(Cl)cc1)CC(C)S2)C(=O)NS(C)(=O)=O (stereo not given)
Cmax [5]: 4 µM
IC50 (Homo sapiens [1]; Homo sapiens): 6.5 nM
IC50 [2]: 20 nM
bioavailability [11]: 72%
Tmax [12]: 4 h

Now from value to molecule, other results behind:

IC50 (Homo sapiens [1]; Homo sapiens): 1100 nM
IC50 [2]: 4000 nM
Compound: CC1Cc2c(OCc3ccc(-c4ccccc4)cn3)ccc3c2c(c(CCNC(C)C(=O)O)n3Cc2ccc(Cl)cc2)S1 (stereo not given)

IC50 (Homo sapiens [14]): 8 nM
Compound: CC1Cc2c(OCc3ccc(-c4ccccc4)cn3)ccc3c2c(c(CC(C)(C)Cc2nnn[nH]2)n3Cc2ccc(Cl)cc2)S1 (stereo not given)
ED50 (Rattus norvegicus [15]): 1.9 mg/kg

Cmax [5]: 3.8 µM
IC50 (Homo sapiens [1]; Homo sapiens): 5 nM
IC50 [2]: 20 nM
bioavailability [11]: 35%
Tmax [12]: 2 h
Compound: CC1Cc2c(OCc3ccc(-c4ccccc4)cn3)ccc3c2c(c(CCOC(C)C(=O)O)n3Cc2ccc(Cl)cc2)S1 (stereo not given)
Inhibition (Rattus norvegicus [8]): 2%
Inhibition (Rattus norvegicus [9]): 53%

IC50 (Homo sapiens [1]; Homo sapiens): 65 nM
IC50 [2]: 250 nM
Compound: CC1Cc2c(OCc3ccc(-c4ccccc4)cn3)ccc3c2c(c(COCCC(=O)O)n3Cc2ccc(Cl)cc2)S1 (stereo not given)

IC50 (Homo sapiens [1]; Homo sapiens): 17 nM
Compound: CC1Cc2c(OCc3ccc(-c4ccccc4)cn3)ccc3c2c(c(COCC(=O)O)n3Cc2ccc(Cl)cc2)S1 (stereo not given)

IC50 (Homo sapiens [1]; Homo sapiens): 10 nM
IC50 [2]: 55 nM
Compound: CC1Cc2c(OCc3ccc(-c4ccccc4)cn3)ccc3c2c(c(CSCCC(=O)O)n3Cc2ccc(Cl)cc2)S1 (stereo not given)

IC50 [16]: 60 nM
IC50 (Homo sapiens [14]): 10 nM
Compound: CC1Cc2c(OCc3ccc(-c4ccccc4)cn3)ccc3c2c(c(CCOC(C)c2nnn[nH]2)n3Cc2ccc(Cl)cc2)S1 (stereo not given)

IC50 (Homo sapiens [1]; Homo sapiens): 17 nM
Compound: CC1Cc2c(OCc3ccc(-c4ccccc4)cn3)ccc3c2c(c(CCSC(C)C(=O)O)n3Cc2ccc(Cl)cc2)S1 (stereo not given)

IC50 (Homo sapiens [1]; Homo sapiens): 15 nM
Compound: CC1Cc2c(OCc3ccc(-c4ccccc4)cn3)ccc3c2c(c(CSCC(=O)O)n3Cc2ccc(Cl)cc2)S1 (stereo not given)

IC50 (Homo sapiens [1]; Homo sapiens): 20 nM
Compound: CC1Cc2c(OCc3ccc(-c4ccccc4)cn3)ccc3c2c(c(CSCC(C)C(=O)O)n3Cc2ccc(Cl)cc2)S1 (stereo not given)

IC50 (Homo sapiens [1]; Homo sapiens): 7 nM
IC50 [2]: 50 nM
Compound: CC1Cc2c(OCc3ccc(-c4ccccc4)cn3)ccc3c2c(c(CCOC(C)(C)C(=O)O)n3Cc2ccc(Cl)cc2)S1 (stereo not given)

IC50 (Homo sapiens [1]; Homo sapiens): 50 nM
IC50 [2]: 70 nM
Compound: CC(CC(=O)O)SCc1c2c3c(c(OCc4ccc(-c5ccccc5)cn4)ccc3n1Cc1ccc(Cl)cc1)CC(C)S2 (stereo not given)

IC50 (Homo sapiens [1]; Homo sapiens): 31 nM
Compound: CC1Cc2c(OCc3ccc(-c4ccccc4)cn3)ccc3c2c(c(CCOCC(=O)O)n3Cc2ccc(Cl)cc2)S1 (stereo not given)

IC50 (Homo sapiens [1]; Homo sapiens): 7 nM
IC50 [2]: 40 nM
Compound: CC[C@@H](CSCc1c2c3c(c(OCc4ccc(-c5ccccc5)cn4)ccc3n1Cc1ccc(Cl)cc1)CC(C)S2)C(=O)O (stereo not given in full)
